# Experimental data: ChEMBL document CHEMBL3414481, “Discovery of highly selective brain-penetrant vasopressin 1a antagonists for the potential treatment of autism via a chemogenomic and scaffold hopping approach” (J Med Chem, 2015); call rule not given here
# Experiments:
# [1] = target: T1, Vasopressin V1a receptor (Homo sapiens, UniProt P37288); assay: Displacement of [3H]-vasopressin from human vasopressin 1a receptor expressed in HEK293 cell membranes after 1 hr by scintillation proximity assay
# Procedure, shortened: (§1)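 Radioligand competition binding; affinity reported as Ki.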
# Target sequence in this assay (P37288 whole entry): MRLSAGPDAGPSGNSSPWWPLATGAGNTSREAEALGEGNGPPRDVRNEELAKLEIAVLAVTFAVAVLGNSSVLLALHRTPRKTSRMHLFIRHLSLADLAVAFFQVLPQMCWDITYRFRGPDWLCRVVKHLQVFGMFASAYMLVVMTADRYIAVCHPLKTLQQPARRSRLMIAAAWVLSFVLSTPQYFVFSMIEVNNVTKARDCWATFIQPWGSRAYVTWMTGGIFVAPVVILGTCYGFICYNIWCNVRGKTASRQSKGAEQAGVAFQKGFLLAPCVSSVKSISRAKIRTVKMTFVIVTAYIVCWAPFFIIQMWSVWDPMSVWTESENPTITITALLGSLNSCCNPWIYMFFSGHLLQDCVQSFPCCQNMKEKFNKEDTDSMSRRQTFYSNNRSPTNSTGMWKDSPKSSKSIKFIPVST
# [2] = target: T1, Vasopressin V1a receptor; assay: Antagonist activity at human vasopressin 1a receptor expressed in CHO cells assessed as inhibition of vasopressin-induced calcium flux preincubated for 20 mins followed by vasopressin induction measured for 5 mins by FLIPR assay; type: functional, cell-based
# Procedure, shortened: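 Functional antagonist calcium-flux read-out; value reported as apparent affinity (Kb).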
# Target sequence in this assay (P37288 whole entry, looked up): as the sequence (P37288 whole entry) above
# [3] = target: Vasopressin V1a receptor (Mus musculus, UniProt Q62463); assay: Displacement of [3H]-vasopressin from mouse vasopressin 1a receptor expressed in HEK293 cell membranes after 1 hr by scintillation proximity assay; procedure, shortened: as §1
# Chain of Vasopressin V1a receptor (Mus musculus, UniProt Q62463) (Q62463 whole entry): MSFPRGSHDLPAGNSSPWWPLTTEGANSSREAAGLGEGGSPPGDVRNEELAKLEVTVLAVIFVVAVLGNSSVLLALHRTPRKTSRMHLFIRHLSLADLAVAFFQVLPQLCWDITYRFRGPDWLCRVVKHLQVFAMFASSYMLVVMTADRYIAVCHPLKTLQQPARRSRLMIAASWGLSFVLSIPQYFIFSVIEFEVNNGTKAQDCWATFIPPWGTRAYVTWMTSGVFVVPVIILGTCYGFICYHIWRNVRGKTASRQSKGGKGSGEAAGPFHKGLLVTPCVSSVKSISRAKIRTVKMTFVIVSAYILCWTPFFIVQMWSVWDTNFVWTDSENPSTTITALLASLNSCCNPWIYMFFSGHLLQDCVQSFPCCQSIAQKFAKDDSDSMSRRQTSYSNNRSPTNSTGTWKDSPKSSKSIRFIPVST
# [4] = target: Vasopressin V2 receptor (Homo sapiens, UniProt P30518); assay: Displacement of [3H]-vasopressin from human vasopressin V2 receptor expressed in HEK293 cell membranes after 1 hr by scintillation proximity assay
# Chain of Vasopressin V2 receptor (P30518 whole entry): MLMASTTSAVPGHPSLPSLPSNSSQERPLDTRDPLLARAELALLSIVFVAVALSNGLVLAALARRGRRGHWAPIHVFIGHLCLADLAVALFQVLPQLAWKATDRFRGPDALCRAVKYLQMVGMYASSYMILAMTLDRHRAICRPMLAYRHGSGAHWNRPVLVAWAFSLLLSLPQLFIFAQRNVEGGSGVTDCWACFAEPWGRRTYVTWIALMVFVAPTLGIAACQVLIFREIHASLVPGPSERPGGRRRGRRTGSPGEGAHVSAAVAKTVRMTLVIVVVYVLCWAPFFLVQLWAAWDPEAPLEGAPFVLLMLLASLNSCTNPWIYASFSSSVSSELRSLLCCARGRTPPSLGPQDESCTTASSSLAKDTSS
# [5] = target: T2, Oxytocin receptor (Homo sapiens, UniProt P30559); assay: Displacement of [3H]-oxytocin from human oxytocin receptor expressed in HEK cell membranes after 1 hr by scintillation proximity assay; design: species or system HEK293
# T2 sequence (P30559 whole entry): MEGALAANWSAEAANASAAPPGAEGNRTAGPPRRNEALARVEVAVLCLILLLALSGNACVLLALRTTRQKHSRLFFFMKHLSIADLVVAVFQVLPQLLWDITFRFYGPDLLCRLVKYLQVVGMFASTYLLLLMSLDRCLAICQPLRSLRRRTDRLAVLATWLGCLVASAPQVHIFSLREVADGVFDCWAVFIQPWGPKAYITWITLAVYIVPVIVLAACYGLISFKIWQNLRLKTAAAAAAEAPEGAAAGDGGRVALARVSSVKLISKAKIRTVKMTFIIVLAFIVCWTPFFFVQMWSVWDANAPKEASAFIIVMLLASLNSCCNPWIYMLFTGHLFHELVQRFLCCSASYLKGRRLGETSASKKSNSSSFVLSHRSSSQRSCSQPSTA
# [6] = Solubility of the compound in phosphate buffer at pH 6.5 incubated for 1 hr with stirring followed by 2 hrs of shaking by Lysa assay; type: physicochemical
# [7] = Octanol-buffer partition co-efficient, log D of the compound after 24 hrs by high-throughput shake-flask method; type: physicochemical
# [8] = species: Homo sapiens; assay: Selectivity ratio of Ki for human vasopressin V2 receptor to Ki for human vasopressin 1a receptor
# Procedure, shortened: (§2)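 Ratio of the Ki at hV2 or hOTR to the hV1a Ki. Each Ki came from a radioligand competition binding assay.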
# [9] = species: Homo sapiens; assay: Selectivity ratio of Ki for human oxytocin receptor to Ki for human vasopressin 1a receptor; procedure, shortened: as §2
# [10] = Activity at human P-gp assessed as drug transport; type: ADME
# [11] = Ratio of drug level in brain to plasma in mouse at 10 mg/kg, po; type: ADME, organism-based; design: dose 10 mg/kg, route oral; settings: read-out: BPR
# [12] = Volume of distribution at steady state in mouse at 2 mg/kg, iv; type: ADME, organism-based; design: dose 2 mg/kg, route intravenous; settings: in vivo, read-out: Vdss
# [13] = Clearance in mouse at 2 mg/kg, iv; type: ADME, organism-based; design: dose 2 mg/kg, route intravenous; settings: in vivo
# [14] = tested on: Mus musculus; assay: Inhibition of arginine vasopressin-induced scratching in ip dosed NMRI mouse administered 30 mins prior to arginine vasopressin challenge measured for 5 mins; type: functional, organism-based
# Procedure, shortened: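 Mice received the compound i.p. at 0.3, 1, 3, 10 or 30 mg/kg or vehicle before centrally given AVP. AVP-induced scratching was scored and expressed as % of maximal response.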
# [15] = tested on: Mus musculus; assay: Inhibition of arginine vasopressin-induced scratching in icv dosed NMRI mouse administered 5 mins prior to arginine vasopressin challenge measured for 5 mins; type: functional, organism-based
# Procedure, shortened: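 Mice received the compound i.c.v. at three doses or vehicle before centrally given AVP. AVP-induced scratching was scored and expressed as % of maximal response.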
# [16] = target: T3, Vasopressin V1b receptor (Homo sapiens, UniProt P47901); assay: Displacement of [3H]-vasopressin from human vasopressin 1b receptor after 1 hr by scintillation proximity assay
# T3 sequence (P47901 whole entry): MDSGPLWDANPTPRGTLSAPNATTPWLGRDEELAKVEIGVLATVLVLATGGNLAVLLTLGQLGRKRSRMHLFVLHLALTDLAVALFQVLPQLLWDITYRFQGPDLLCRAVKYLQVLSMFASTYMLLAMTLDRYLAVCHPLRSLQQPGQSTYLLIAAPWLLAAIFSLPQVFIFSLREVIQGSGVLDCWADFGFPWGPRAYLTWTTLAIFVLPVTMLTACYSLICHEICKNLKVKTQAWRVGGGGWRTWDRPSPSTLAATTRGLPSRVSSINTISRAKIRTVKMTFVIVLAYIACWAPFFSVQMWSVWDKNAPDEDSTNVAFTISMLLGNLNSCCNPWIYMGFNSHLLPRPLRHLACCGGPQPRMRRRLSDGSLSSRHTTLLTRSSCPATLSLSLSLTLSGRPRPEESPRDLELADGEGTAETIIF
smiles,measurement,setting,value
O=C(c1c[nH]c2cc(Cl)ccc12)N1CCC2(CC1)OCc1ncccc12,Ki,[1]; read-out: Ki,39 nM
same,Kb,[2],7.8 nM
same,Ki,[3]; read-out: Ki,4820 nM
Cc1c(C(=O)N2CCC3(CC2)OCc2ccccc23)c2ccccc2n1Cc1ccccc1,Ki,[1]; read-out: Ki,2 nM
same,Kb,[2],3.6 nM
same,Ki,[3]; read-out: Ki,210 nM
same,Ki,[4],9310 nM
same,Ki,[5]; hek293,Not Active
same,solubility at 3 h,[6],< 1 µg/mL
same,logD at 24 h,[7],> 3
CN(C)CCNC(=O)Cn1cc(C(=O)N2CCC3(CC2)OCc2ccccc23)c2ccc(Cl)cc21,Ki,[1]; read-out: Ki,2 nM
same,Kb,[2],0.7 nM
same,Ki,[3]; read-out: Ki,177 nM
same,Ratio Ki,[8],11800
same,Ratio Ki,[9],5690
same,solubility at 3 h,[6],> 650 µg/mL
same,Activity,[10],Active
same,Kp,[11],0.1
same,Vd,[12],4.9 L/kg
same,clearance,[13],14 mL/min/kg
same,inhibition,[14],Dose-dependent effect
O=C(c1c[nH]c2cc(Cl)ccc12)N1CCN(c2ccccc2Cl)CC1,Ki,[1]; read-out: Ki,118 nM
same,Kb,[2],193 nM
same,Ki,[3]; read-out: Ki,1970 nM
O=C(c1c[nH]c2ccccc12)N1CCC2(CC1)OCc1ccccc12,Ki,[1]; read-out: Ki,32 nM
same,Ki,[3]; read-out: Ki,6620 nM
same,solubility at 3 h,[6],17 µg/mL
same,logD at 24 h,[7],> 3
COc1ccccc1C(=O)N1CCC(O)(Cc2ccccc2)CC1,Ki,[1]; hek293,Not Active
O=C(c1c[nH]c2cc(Cl)ccc12)N1CCC2(CC1)OCc1ccncc12,Ki,[1]; read-out: Ki,9 nM
same,Kb,[2],4.2 nM
same,Ki,[3]; read-out: Ki,2980 nM
O=C(c1c[nH]c2cc(Cl)ccc12)N1CCC2(CC1)CNc1ccccc12,Kb,[2],20 nM
same,Ki,[3]; read-out: Ki,5890 nM
Cc1c(C(=O)N2CCC(O)(Cc3ccccc3)CC2)c2ccccc2n1S(=O)(=O)c1ccccc1,Ki,[1]; read-out: Ki,4990 nM
Cc1c(C(=O)N2CCC(O)(Cc3ccccc3)CC2)c2ccccc2n1C(=O)c1ccccc1,Ki,[1]; read-out: Ki,3900 nM
O=C(c1c[nH]c2cc(Cl)ccc12)N1CCC2(CC1)COc1ccccc12,Ki,[1]; read-out: Ki,16 nM
same,Kb,[2],72 nM
same,Ki,[3]; hek293,Not Active
CN1CCN(C(=O)Cn2cc(C(=O)N3CCC4(CC3)OCc3ccccc34)c3ccc(Cl)cc32)CC1,Ki,[1]; read-out: Ki,1 nM
same,Kb,[2],0.2 nM
same,Ki,[3]; read-out: Ki,41 nM
same,Ratio Ki,[8],> 60000
same,Ratio Ki,[9],9160
same,solubility at 3 h,[6],193 µg/mL
same,Kp,[11],0.07
same,Vd,[12],1.5 L/kg
same,clearance,[13],39 mL/min/kg
same,inhibition,[15],Dose-dependent effect
O=C(c1cn(C[C@@H]2CCCN2)c2cc(Cl)ccc12)N1CCC2(CC1)OCc1ccccc12,Ki,[1]; read-out: Ki,1.4 nM
same,Kb,[2],1.4 nM
same,Ki,[3]; read-out: Ki,125 nM
same,Ratio Ki,[8],> 19300
same,Ratio Ki,[9],1510
same,solubility at 3 h,[6],108 µg/mL
same,Activity,[10],Active
same,Kp,[11],0.05
same,Vd,[12],6.8 L/kg
same,clearance,[13],32 mL/min/kg
CN(C)CCn1cc(C(=O)N2CCC3(CC2)OCc2ccccc23)c2ccc(Cl)cc21 [RO-5028442],Kb,[2],2.6 nM
same,Ki,[3]; read-out: Ki,39 nM
same,Ratio Ki,[8],> 30000
same,Ratio Ki,[9],9890
same,solubility at 3 h,[6],205 µg/mL
same,Activity,[10],Not Active
same,Kp,[11],1.4
same,Vd,[12],5.8 L/kg
same,clearance,[13],91 mL/min/kg
O=C(c1c[nH]c2cc(Cl)ccc12)N1CCC2(CC1)OCc1cccnc12,Ki,[1]; read-out: Ki,5 nM
same,Kb,[2],1.8 nM
same,Ki,[3]; read-out: Ki,1020 nM
O=C(c1c[nH]c2cc(Cl)ccc12)N1CCC2(CC1)OCc1ccccc12,Ki,[1]; read-out: Ki,4 nM
same,Kb,[2],2.9 nM
same,Ki,[3]; read-out: Ki,1010 nM
same,Ki,[4],> 27000 nM
same,Ki,[5]; read-out: Ki,7520 nM
same,Ratio Ki,[8],> 6750
same,Ratio Ki,[9],1880
same,solubility at 3 h,[6],4 µg/mL
same,Activity,[10],Not Active
same,logD at 24 h,[7],3.7
Cc1c(C(=O)N2CCC(O)(Cc3ccccc3)CC2)c2ccccc2n1Cc1ccccc1,Ki,[1]; read-out: Ki,295 nM
O=C(c1c[nH]c2cc(Cl)ccc12)N1CCC2(CC1)c1ccccc1CS2(=O)=O,Ki,[1]; read-out: Ki,24 nM
same,Kb,[2],11 nM
same,Ki,[3]; read-out: Ki,5890 nM
CN(C)C(=O)Cn1cc(C(=O)N2CCC3(CC2)OCc2ccccc23)c2ccc(Cl)cc21,Kb,[2],0.1 nM
same,Ki,[3]; read-out: Ki,14 nM
same,solubility at 3 h,[6],56 µg/mL
same,Activity,[10],Active
same,Kp,[11],0.05
same,Vd,[12],1.2 L/kg
same,clearance,[13],40 mL/min/kg
O=C(c1cccc2ccccc12)N1CCC(O)(Cc2ccccc2)CC1,Ki,[1]; read-out: Ki,6620 nM
CN1CCC(n2cc(C(=O)N3CCC4(CC3)OCc3ccccc34)c3ccc(Cl)cc32)CC1,Ki,[1]; read-out: Ki,4 nM
same,Kb,[2],3.3 nM
same,Ki,[3]; read-out: Ki,11 nM
same,Ratio Ki,[8],> 6750
same,Ratio Ki,[9],1200
same,solubility at 3 h,[6],12 µg/mL
same,Activity,[10],Not Active
same,Kp,[11],1
same,Vd,[12],7.2 L/kg
same,clearance,[13],52 mL/min/kg
CCOc1ccc2ccccc2c1C(=O)N1CCC(O)(Cc2ccccc2)CC1,Ki,[1]; read-out: Ki,2830 nM
same,Ki,[16]; read-out: Ki,12000 nM
O=C1OC2(CCN(C(=O)c3c[nH]c4cc(Cl)ccc34)CC2)c2ccccc21,Ki,[1]; read-out: Ki,5 nM
same,Kb,[2],5 nM
same,Ki,[3]; hek293,Not Active
O=C(c1c[nH]c2cc(Cl)ccc12)N1CCC(n2c(=O)[nH]c3ccccc32)CC1,Ki,[1]; read-out: Ki,8 nM
same,Kb,[2],14 nM
same,Ki,[3]; read-out: Ki,2390 nM
CCOc1ccc2ccccc2c1C(=O)N1CCC2(CC1)OCc1ccccc12,Ki,[1]; read-out: Ki,81 nM
same,Ki,[16],Not Active
CN1CCC[C@H]1Cn1cc(C(=O)N2CCC3(CC2)OCc2ccccc23)c2ccc(Cl)cc21,Ki,[1]; read-out: Ki,1 nM
same,Kb,[2],0.5 nM
same,Ki,[3]; read-out: Ki,13 nM
same,Ratio Ki,[8],6070
same,Ratio Ki,[9],1980
same,solubility at 3 h,[6],140 µg/mL
same,Activity,[10],Not Active
same,Kp,[11],2
same,Vd,[12],2.6 L/kg
same,clearance,[13],67 mL/min/kg
O=C(c1c[nH]c2cc(Cl)ccc12)N1CCC(c2ccccc2)CC1,Ki,[1]; read-out: Ki,23 nM
same,Kb,[2],43 nM
same,Ki,[3]; read-out: Ki,1490 nM
O=C1Nc2ccccc2C2(CCN(C(=O)c3c[nH]c4cc(Cl)ccc34)CC2)O1,Kb,[2],38 nM
same,Ki,[3]; hek293,Not Active
